Each structure is given as a SMILES string. Activity calls are given as the source filed them.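 How the source made its calls: active means compounds lowering dye-labelled HDL uptake whose fitted half-maximal concentration is at most double the top tested dose; inconclusive means flat fit with moderate inhibition, or an unreliable curve fit; inactive means the rest.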

In the assay the target is Scavenger receptor class B member 1 (Mus musculus) (UniProt Q61009). Kind of assay: HDL uptake after compound washout, mSR-BI cells – ldlA[mSR-BI] CHO cells, fluorescence, dry powder, mechanism study for SR-BI HDL uptake inhibitor project, dose response (AID 588831). As to conditions: DiI-HDL uptake after washout. An outline of the steps:
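System: ldlA[mSR-BI] CHO cells, LDL-receptor-deficient, overexpressing mouse SR-BI; Buffer or medium: Ham's F12 with 0.5% BSA, 25 mM HEPES pH 7.4; Probe or stimulus: DiI-HDL at 10 µg/mL; Times: 2 h compound pretreatment at 37 °C, 3 h DiI-HDL uptake; Measured by: DiI fluorescence, bottom read.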

Sequence of Scavenger receptor class B member 1 (Mus musculus) (Q61009 whole entry, looked up): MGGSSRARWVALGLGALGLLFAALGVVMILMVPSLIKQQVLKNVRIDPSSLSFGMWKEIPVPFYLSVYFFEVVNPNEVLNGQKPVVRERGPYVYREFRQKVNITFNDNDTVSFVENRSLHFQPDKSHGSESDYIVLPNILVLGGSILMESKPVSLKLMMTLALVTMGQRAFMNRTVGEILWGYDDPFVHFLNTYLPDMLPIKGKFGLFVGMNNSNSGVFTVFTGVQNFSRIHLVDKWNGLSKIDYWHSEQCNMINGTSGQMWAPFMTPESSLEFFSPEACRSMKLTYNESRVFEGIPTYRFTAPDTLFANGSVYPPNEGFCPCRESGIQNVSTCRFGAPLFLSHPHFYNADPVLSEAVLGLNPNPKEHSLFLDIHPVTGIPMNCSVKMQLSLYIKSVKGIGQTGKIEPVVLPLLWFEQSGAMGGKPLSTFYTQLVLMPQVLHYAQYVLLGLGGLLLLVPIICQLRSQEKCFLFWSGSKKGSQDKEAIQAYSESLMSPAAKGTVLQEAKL

Turning to `C[C@H](C(=O)NC1CCCC1)N(C(=O)Cn1nnc(-c2ccc3c(c2)OCO3)n1)C1CCCCC1`, the “activity change, negative = inhibition” value (at 35 µM (top of the series)) is “inactive”.

The AC50 is the concentration giving half of the maximal activity seen. In the case of `COCC(=O)N1CCc2cc(-c3csc(NC(=O)c4cc(OC)cc(OC)c4)n3)ccc21`, the AC50 was 315 nM.

On to `CCCCCCC1CCC/C1=N\NC(N)=S` (stereo not drawn), for which the AC50 is 0.987 nM.

These data come from PubChem BioAssay AID588831 (Broad Institute, 2011).
